The results in this text go back to ChEMBL document CHEMBL3352556, “Neural cell activation by phenolic compounds from the Siberian larch (Larix sibirica)” (J Nat Prod, 2014).

The species named for data set [1] is Mus musculus. Put plainly: Induction of neurite outgrowth in C57BL/6J mouse primary cerebellar neurons after 24 hrs by microscopy. In kind it is functional. The procedure, abridged: (§1)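 Cerebellar granule neurons from 6- to 8-day-old mice were plated at 2.5 × 10^4 cells/well on PLL in defined serum-free medium. Compound (100 pM–1 μM; 0.1% DMSO final, DMSO control) was added 1 h post-seeding and cells were fixed at 24 h. Neurite length was measured by microscopy. Duplicates, ≥100 cells per treatment, 3 independent experiments, mean ± SEM.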

The nature of data set [2]: Cytotoxicity against C57BL/6J mouse primary cerebellar neurons assessed as reduction in cell viability at 1 uM after 24 hrs by microscopy.
For data set [3], the species on record is Mus musculus. Briefly: Induction of neurite outgrowth in C57BL/6J mouse motoneurons at 500 nM after 24 hrs by microscopy. In kind it is functional. The procedure, abridged: (§2)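 Motoneurons came from spinal cords of E14.5 mice, were seeded at 1.25 × 10^4 cells/well on poly-L-ornithine and cultured serum-free. Compound was added 1 h after seeding (0.1% DMSO final; DMSO control) and cells were fixed at 24 h. Neurite length was measured microscopically. Duplicates, ≥100 cells per treatment, 3 independent experiments, mean ± SEM.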

A short description of data set [4]: Induction of migration of C57BL/6J mouse cerebellar primary neuron at 100 nM after 48 hrs by microscopy relative to DMSO-treated control. Format: functional.
The subject of data set [5] is Schwann. Put plainly: Stimulation of process formation/elongation of C57BL/6J mouse Schwann cells at 1 uM after 24 hrs by microscopy. Format: functional, cell-based. An outline of the steps: (§3)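 Schwann cells from dorsal root ganglia of 6- to 8-day-old mice were seeded at 1.25 × 10^4 cells/well on PLL and cultured serum-free. Compound (0.1% DMSO final; DMSO control) was added 1 h after seeding and cells were fixed at 24 h. Process length was measured microscopically. Duplicates, ≥100 cells per treatment, 3 independent experiments, mean ± SEM.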

Data set [6] in a line: Induction of migration of C57BL/6J mouse cerebellar primary neuron assessed as cell population migrating to 1- 150 um at 100 nM after 48 hrs by microscopy (reference value: 72 %). In kind it is functional.
A further data set relates to Astrocyte. Briefly: Reduction in migration of C57BL/6J mouse brain astrocytes assessed as distance of migration at 100 nM after 8 to 48 hrs by scratch injury assay (reference value: 700 um). Format: functional.
The nature of data set [7]: Induction of migration of C57BL/6J mouse cerebellar primary neuron assessed as cell population migrating to 151- 300 um at 100 nM after 48 hrs by microscopy (reference value: 25 %). In kind it is functional.
For data set [8], the system named is Schwann. Put plainly: Stimulation of process formation/elongation of C57BL/6J mouse Schwann cells after 24 hrs by microscopy. Format: functional, cell-based. An outline of the steps:
as §3

The nature of data set [9]: Induction of neurite outgrowth in C57BL/6J mouse primary cerebellar neurons at 100 nM after 24 hrs by microscopy relative to DMSO-treated control. Format: functional. The procedure, abridged:
as §1

Data set [10] in a line: Stimulation of process formation/elongation of C57BL/6J mouse Schwann cells at 100 pM to 100 nM after 24 hrs by microscopy relative to DMSO-treated control. Format: functional. The procedure, abridged:
as §3

The nature of data set [11]: Cytotoxicity against C57BL/6J mouse Schwann cells at 1 uM after 24 hrs by microscopy. Format: cell-based.
A short description of data set [12]: Induction of migration of C57BL/6J mouse cerebellar primary neuron assessed as cell population migrating to >301 um at 100 nM after 48 hrs by microscopy (reference value: 3 %). Format: functional.
The species named for data set [13] is Mus musculus. Put plainly: Induction of neurite outgrowth in C57BL/6J mouse motoneurons at 1 to 200 nM after 24 hrs by microscopy. In kind it is functional. The procedure, abridged:
as §2

Data set [14] in a line: Induction of neurite outgrowth in C57BL/6J mouse dorsal root ganglion neurons at 100 nM after 24 hrs by microscopy relative to DMSO-treated control. Format: functional, DRG neuron. An outline of the steps: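 Dorsal root ganglion neurons from 6- to 8-day-old mice were seeded at 1.25 × 10^4 cells/well on PLL in serum-free culture. 100 nM compound (0.1% DMSO final) was added 1 h after seeding. Cells were fixed after 24 h and neurite length was measured by microscopy versus DMSO control. Duplicates, ≥100 cells per treatment, 3 independent experiments, mean ± SEM.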

Activity calls are given as the source filed them. The rule behind the calls is not given here.

`COc1cc(C[C@@H](CO)[C@H](CO)Cc2ccc(O)c(OC)c2)ccc1O` [(+)-SECOISOLARICIRESINOL]: the Activity result in the data set filed under Mus musculus [1] is “Dose-dependent effect”; in data set [2], “Non-toxic”; in data set [6] it was 65%; in the data set on Astrocyte, 500 µm; in data set [7], 27%; with Schwann [8], “Dose-dependent effect”. Besides, the Activity entry in [11] was “Non-toxic”; in data set [12], 8%. Besides, the outcome in the data set listed under Mus musculus [3] and with Schwann [5] was inactive. Besides, the “fold change (FC)” value in data set [4] amounted to 1.2; in [9], 1.6; in data set [10], 1.8. Moreover, in the data set filed under Mus musculus [13], the outcome was Active.

Take `O=C1c2c(O)cc(O)cc2O[C@H](c2ccc(O)c(O)c2)[C@H]1O` [(+)-TAXIFOLIN]: the Activity entry in the data set filed under Mus musculus [1] was “Dose-dependent effect”; in data set [2], “Non-toxic”; in data set [6], 59%; in the data set on Astrocyte it was 500 µm; in data set [7] it was 29%; with Schwann [8], “Dose-dependent effect”. In addition, the Activity result in data set [11] is “Non-toxic”; in data set [12], 12%. The fold change (FC) in data set [14] is 1.7; in [4] it was 1.4; in data set [9] it was 1.6; in [10], 1.9. In addition, the result in the data set filed under Mus musculus [3] and with Schwann [5] was inactive. Besides, the result in the data set filed under Mus musculus [13] was Active.

Consider `COc1cc([C@H]2c3cc(O)c(OC)cc3C[C@@H](CO)[C@@H]2CO)ccc1O` [ISOLARICIRESINOL], for which the Activity entry was “Dose-dependent effect” in the data set filed under Mus musculus [1]; “Non-toxic” in data set [2]; 68% in data set [6]; 500 µm with Astrocyte; 24% in data set [7]; “Dose-dependent effect” with Schwann [8]. The Activity result in data set [11] is reported as “Non-toxic”; in data set [12], 8%. Besides, the outcome in the data set filed under Mus musculus [3] and in the data set on Schwann [5] was inactive. The “fold change (FC)” value worked out at 1.2 in data set [4], 1.6 in [9] and 1.8 in [10]. The result in the data set listed under Mus musculus [13] was Active.
